Legend:
Trypanosoma cruzi [1] = experiment: Ratio of kinact for Trypanosoma cruzi recombinant S-adenosyl-L-homocysteine hydrolase NAD form to KI for Trypanosoma cruzi recombinant S-adenosyl-L-homocysteine hydrolase NAD form
[2] = target: Adenosylhomocysteinase (Homo sapiens) (UniProt P23526); experiment: Inactivation of human recombinant S-adenosyl-L-homocysteine hydrolase NAD+ form expressed in Escherichia coli JM109 at 100 uM
Procedure, shortened: (§1)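 Enzyme (1 μM), fully reconstituted with NAD+, incubated with 100 μM ribavirin and 50 μM NAD+ in phosphate pH 7.2 at 37 °C; remaining hydrolytic activity (AdoHcy → Ado + Hcy, ADA-coupled, DTNB read at 412 nm, 22 °C) sampled over time; first-order inactivation rate constant.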

Trypanosoma cruzi [3] = experiment: Binding to Trypanosoma cruzi recombinant S-adenosyl-L-homocysteine hydrolase NADH form expressed in Escherichia coli JM109
Procedure, shortened: (§2)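 Apo-enzyme reconstituted with 1 mM NADH (pH 8.5, 12 h, 4 °C) and gel-filtration purified; 10 μM enzyme incubated with ribavirin 0-6 mM in 50 mM phosphate pH 7.2, 1 mM EDTA, 37 °C. Quenching of bound NADH fluorescence (ex 340/em 450 nm) fit to hyperbolic saturation model to give dissociation constant KR.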

[4] = target: Adenosylhomocysteinase (Homo sapiens) (UniProt P23526); experiment: Inactivation of human recombinant S-adenosyl-L-homocysteine hydrolase NAD+ form expressed in Escherichia coli JM109 assessed as increase in fluorescence at 200 uM
Procedure, shortened: (§3)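 NAD+-reconstituted enzyme (10 μM) incubated with 200 μM ribavirin plus 100 μM NAD+ in 50 mM phosphate pH 7.2, 1 mM EDTA at 37 °C; rise in NADH fluorescence (ex 340/em 450 nm) followed over time and fit to first-order relationship.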

Trypanosoma cruzi [5] = experiment: Inactivation of Trypanosoma cruzi recombinant S-adenosyl-L-homocysteine hydrolase NAD+ form expressed in Escherichia coli JM109 assessed as increase in fluorescence at 200 uM; procedure, shortened: as §3
[6] = target: Adenosylhomocysteinase (Homo sapiens) (UniProt P23526); experiment: Ratio of kinact for human recombinant S-adenosyl-L-homocysteine hydrolase NAD+ form to KI for human recombinant S-adenosyl-L-homocysteine hydrolase NAD+
Trypanosoma cruzi [7] = experiment: Inactivation of Trypanosoma cruzi recombinant S-adenosyl-L-homocysteine hydrolase NAD+ form expressed in Escherichia coli JM109 at 100 uM; procedure, shortened: as §1
[8] = target: Adenosylhomocysteinase (Homo sapiens) (UniProt P23526); experiment: Binding to human recombinant S-adenosyl-L-homocysteine hydrolase NADH form expressed in Escherichia coli JM109; procedure, shortened: as §2
Trypanosoma cruzi [9] = experiment: Inactivation of Trypanosoma cruzi recombinant S-adenosyl-L-homocysteine hydrolase NADH form expressed in Escherichia coli JM109 assessed by measuring fluorescence

Adenosylhomocysteinase (Homo sapiens), sequence (P23526 2-432 limits assumed): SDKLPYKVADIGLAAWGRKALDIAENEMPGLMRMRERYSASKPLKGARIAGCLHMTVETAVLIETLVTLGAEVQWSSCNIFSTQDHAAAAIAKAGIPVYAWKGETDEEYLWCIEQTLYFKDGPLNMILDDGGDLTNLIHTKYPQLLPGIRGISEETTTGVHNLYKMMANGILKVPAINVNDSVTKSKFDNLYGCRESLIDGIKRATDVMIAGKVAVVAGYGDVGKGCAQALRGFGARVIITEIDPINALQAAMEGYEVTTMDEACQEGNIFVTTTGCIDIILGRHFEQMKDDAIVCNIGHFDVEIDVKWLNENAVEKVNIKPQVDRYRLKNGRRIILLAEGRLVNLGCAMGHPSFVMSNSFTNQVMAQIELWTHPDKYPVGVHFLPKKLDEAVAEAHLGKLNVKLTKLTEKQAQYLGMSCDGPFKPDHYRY

Compound	Ratio (Trypanosoma cruzi [1])	Activity [2]	KR (Trypanosoma cruzi [3])	Fluorescence intensity [4]	Fluorescence intensity (Trypanosoma cruzi [5])	Ratio [6]	Activity (Trypanosoma cruzi [7])	KR [8]	Activity (Trypanosoma cruzi [9])	Fluorescence intensity (Trypanosoma cruzi [9])
NC(=O)c1ncn([C@@H]2O[C@H](CO)[C@@H](O)[C@H]2O)n1	3.92 M⁻¹ s⁻¹	Dose-dependent effect	586 µM	182000	227000	0.56 M⁻¹ s⁻¹	Dose-dependent effect	407 µM	3.13 10^10/M	
Nc1ncnc2c1ncn2[C@@H]1C=C[C@@H](O)[C@H]1O										5.4%
